From ChEMBL document CHEMBL3352174, “Identification of a New RXRα Antagonist Targeting the Coregulator-Binding Site” (ACS Med Chem Lett, 2014)
Residue numbers refer to the chain shown, from its start. Active and inactive are the calls of the source. No cut-off for these calls is given here.

Columns and labels:
[1] = tested on: T1, Retinoic acid receptor RXR-alpha (Homo sapiens), P19793 [V298S]; assay: Antagonist activity against RXRalpha V298S mutant (unknown origin) expressed in human HEK293T cells assessed as inhibition of 9-cis-RA-induced receptor transactivation at 1 uM after 18 hrs by luciferase reporter gene based mammalian one-hybrid assay; format: cell-based; settings: HEK-293T
T1 sequence (whole entry): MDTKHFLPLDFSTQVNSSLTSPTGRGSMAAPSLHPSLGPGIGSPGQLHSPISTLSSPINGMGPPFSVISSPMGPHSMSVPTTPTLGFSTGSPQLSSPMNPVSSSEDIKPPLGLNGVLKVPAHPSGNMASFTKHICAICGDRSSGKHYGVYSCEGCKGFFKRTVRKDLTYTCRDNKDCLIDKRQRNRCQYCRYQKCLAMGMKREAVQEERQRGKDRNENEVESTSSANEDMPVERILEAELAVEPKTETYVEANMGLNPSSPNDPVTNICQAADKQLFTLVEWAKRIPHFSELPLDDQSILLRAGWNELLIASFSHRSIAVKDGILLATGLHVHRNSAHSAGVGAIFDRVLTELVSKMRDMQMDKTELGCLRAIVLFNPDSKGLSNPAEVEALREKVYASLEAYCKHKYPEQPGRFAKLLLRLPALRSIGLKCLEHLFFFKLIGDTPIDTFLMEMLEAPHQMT
In short: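 The pG5-Luc reporter was cotransfected with pBind-RXRα/V298S (Gal4-fusion construct) into HEK-293T cells. Cells were then exposed to the indicated compounds for 18 h, and luciferase reporter activity was measured.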

[2] = tested on: T2, Retinoic acid receptor RXR-alpha (Homo sapiens), P19793 [F313A]; settings: HEK-293T, 1 uM
T2 sequence (whole entry): T1 sequence (whole entry) with S298V, F313A

[3] = tested on: T3, Retinoic acid receptor RXR-alpha (Homo sapiens), P19793 [C432W]; settings: HEK-293T, 1 uM
T3 sequence (whole entry): T1 sequence (whole entry) with S298V, C432W

[4] = tested on: T4, Retinoic acid receptor RXR-alpha (Homo sapiens), P19793 [A272W]; settings: HEK-293T, 1 uM
T4 sequence (whole entry): T1 sequence (whole entry) with A272W, S298V

[5] = target: T5, Retinoic acid receptor RXR-alpha (Homo sapiens) (UniProt P19793); assay: Antagonist activity against Myc-tagged RXRalpha ligand binding domain (unknown origin) expressed in human MCF7 cells assessed as inhibition of 9-cis-RA-induced receptor transactivation at 10 uM after 18 hrs by luciferase reporter gene based mammalian one-hybrid assay; format: cell-based
T5 sequence (whole entry): T1 sequence (whole entry) with S298V
In short: (§1)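 MCF-7 cells co-transfected with pG5-Luc reporter and pBind-RXRα-LBD. […] Read-out was dual-luciferase, with firefly normalized to Renilla for transfection efficiency. Single-concentration tests used 10 μM. Mean ± SD.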

[6] = target: T5, Retinoic acid receptor RXR-alpha (Homo sapiens); assay: Antagonist activity against Myc-tagged RXRalpha ligand binding domain (unknown origin) expressed in human MCF7 cells assessed as inhibition of 9-cis-RA-induced receptor transactivation after 18 hrs by luciferase reporter gene based mammalian one-hybrid assay; format: cell-based; in short: as §1

inhibition [5] | inhibition [6] | SMILES | inhibition [1] | inhibition [2] | inhibition [3] | inhibition [4]
– | – | CCCOc1cc2c(cc1C(=C1CC1)c1ccc(C(=O)O)cc1)C(C)(C)CCC2(C)C | Active | Active | inactive | inactive
Active | Dose-dependent effect | CCC(Sc1nc2ccccc2s1)C(=O)N/N=C/c1c(O)ccc2ccccc12 (configuration not stated) | – | – | – | –
– | – | CCCCCOc1cc2c(cc1-c1cc(/C=C/C(=O)O)ccc1O)C(C)(C)CCC2(C)C | Active | – | – | –
